The source made the active and inactive calls. The rule behind the calls is not given here.
Legend:
Shigella flexneri [1] = assay: The relative ability of compound to promote the growth of Shigella flexneri SA 240, a strain lacking the ability to synthesize siderophores was measured as zone stimulation at concentration of 100 uM; NA=No activity; type: functional, organism-based
Summary of the method: (§1)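 SA240 (S. flexneri 2a SA100 iucD::Tn5, a siderophore-synthesis mutant) was grown overnight in Luria broth, then seeded at 10^3/mL into Luria agar with the iron chelator EDDA (250 µg/mL). Compounds were made as 10 mM water stocks and diluted in water to the test levels. Sterile disks holding 10 µL were laid on the agar and incubated 18 h at 37 °C. Diameters of the growth-stimulation zones were measured.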

Shigella flexneri [2] = assay: The relative ability of compound to promote the growth of Shigella flexneri SA 240, a strain lacking the ability to synthesize siderophores was measured as zone stimulation at concentration of 1 mM; type: functional; summary of the method: as §1
Shigella flexneri [3] = assay: The relative ability of compound to promote the growth of Shigella flexneri SA 240, a strain lacking the ability to synthesize siderophores was measured as zone stimulation at concentration of 500 uM; type: functional; summary of the method: as §1
Shigella flexneri [4] = assay: The relative ability of compound to promote the growth of Shigella flexneri SA 240, a strain lacking the ability to synthesize siderophores was measured as zone stimulation at concentration of 5 mM; type: functional; summary of the method: as §1
Shigella flexneri [5] = assay: The relative ability of compound to promote the growth of Shigella flexneri SA 240, a strain lacking the ability to synthesize siderophores was measured as zone stimulation at concentration of 5 mM; NA=No activity; type: functional, organism-based; summary of the method: as §1
Shigella flexneri [6] = assay: The relative ability of compound to promote the growth of Shigella flexneri SA 240, a strain lacking the ability to synthesize siderophores was measured as zone stimulation at concentration of 100 uM; type: functional; summary of the method: as §1
Shigella flexneri [7] = assay: The relative ability of compound to promote the growth of Shigella flexneri SA 240, a strain lacking the ability to synthesize siderophores was measured as zone stimulation at concentration of 50 uM; NA=No activity; type: functional, organism-based; summary of the method: as §1

With `CC(=O)N(O)CCC[C@H](NC(=O)[C@H](CCCN(O)C(C)=O)NC(=O)[C@@H](N)CCCN(O)C(C)=O)C(=O)N[C@H](CO)C(=O)O` as the compound, how does the Zone of stimulation (Shigella flexneri [1]) read?
The Zone of stimulation was “inactive”.

And the Zone of stimulation (Shigella flexneri [2])?
The Zone of stimulation was 12 mm.

What about the Zone of stimulation (Shigella flexneri [3]) of the same compound?
The Zone of stimulation was 12 mm.

What about the Zone of stimulation (Shigella flexneri [4]) of the same compound?
The Zone of stimulation was 18 mm.

For `CC(=O)N(O)CCC[C@H](N)C(=O)O`, which Zone of stimulation (Shigella flexneri [5]) is on record?
Its Zone of stimulation is “inactive”.

Which results are given for `CC(=O)N(O)CCC[C@H](NC(=O)[C@H](CCCN(O)C(C)=O)NC(=O)[C@@H](N)CCCN(O)C(C)=O)C(=O)N[C@@H](C(=O)O)c1ccc(O)cc1`?
Zone of stimulation (Shigella flexneri [6]): 15 mm; Zone of stimulation (Shigella flexneri [2]): 40 mm; Zone of stimulation (Shigella flexneri [3]): 25 mm; Zone of stimulation (Shigella flexneri [4]): 45 mm; Zone of stimulation (Shigella flexneri [7]): inactive

Which results are given for `CC(=O)N(O)CCC[C@H](NC(=O)[C@H](CCCN(O)C(C)=O)NC(=O)[C@@H](N)CCCN(O)C(C)=O)C(=O)N[C@@H](C(=O)O)c1ccccc1`?
Zone of stimulation (Shigella flexneri [6]): 17 mm; Zone of stimulation (Shigella flexneri [2]): 41 mm; Zone of stimulation (Shigella flexneri [3]): 28 mm; Zone of stimulation (Shigella flexneri [4]): 45 mm; Zone of stimulation (Shigella flexneri [7]): inactive

How did the Zone of stimulation (Shigella flexneri [5]) turn out when `CC(=O)N(O)CCC[C@H](NC(=O)[C@H](CCCN(O)C(C)=O)NC(=O)[C@@H](N)CCCN(O)C(C)=O)C(=O)N[C@H](CO)C(=O)N[C@H](CC(=O)O)C(=O)O` was run?
Its Zone of stimulation is “inactive”.

How did the Zone of stimulation (Shigella flexneri [6]) turn out when `CC(=O)N(O)CCC[C@H](NC(=O)[C@H](CCCN(O)C(C)=O)NC(=O)[C@@H](N)CCCN(O)C(C)=O)C(=O)O` was run?
Its Zone of stimulation is 13 mm.

What about the Zone of stimulation (Shigella flexneri [2]) of the same compound?
Its Zone of stimulation is 37 mm.

What about the Zone of stimulation (Shigella flexneri [3]) of the same compound?
Its Zone of stimulation is 30 mm.

What about the Zone of stimulation (Shigella flexneri [4]) of the same compound?
Its Zone of stimulation is 40 mm.

What about the Zone of stimulation (Shigella flexneri [7]) of the same compound?
The Zone of stimulation was “inactive”.
